The values below come from ChEMBL document CHEMBL4382285, “Discovery of Novel Retigabine Derivatives as Potent KCNQ4 and KCNQ5 Channel Agonists with Improved Specificity” (ACS Med Chem Lett, 2019).

What all share (format): cell-based
Data set [1] deals with T1, Potassium voltage-gated channel subfamily KQT member 4 (Homo sapiens, UniProt P56696).
T1 sequence (P56696 whole entry): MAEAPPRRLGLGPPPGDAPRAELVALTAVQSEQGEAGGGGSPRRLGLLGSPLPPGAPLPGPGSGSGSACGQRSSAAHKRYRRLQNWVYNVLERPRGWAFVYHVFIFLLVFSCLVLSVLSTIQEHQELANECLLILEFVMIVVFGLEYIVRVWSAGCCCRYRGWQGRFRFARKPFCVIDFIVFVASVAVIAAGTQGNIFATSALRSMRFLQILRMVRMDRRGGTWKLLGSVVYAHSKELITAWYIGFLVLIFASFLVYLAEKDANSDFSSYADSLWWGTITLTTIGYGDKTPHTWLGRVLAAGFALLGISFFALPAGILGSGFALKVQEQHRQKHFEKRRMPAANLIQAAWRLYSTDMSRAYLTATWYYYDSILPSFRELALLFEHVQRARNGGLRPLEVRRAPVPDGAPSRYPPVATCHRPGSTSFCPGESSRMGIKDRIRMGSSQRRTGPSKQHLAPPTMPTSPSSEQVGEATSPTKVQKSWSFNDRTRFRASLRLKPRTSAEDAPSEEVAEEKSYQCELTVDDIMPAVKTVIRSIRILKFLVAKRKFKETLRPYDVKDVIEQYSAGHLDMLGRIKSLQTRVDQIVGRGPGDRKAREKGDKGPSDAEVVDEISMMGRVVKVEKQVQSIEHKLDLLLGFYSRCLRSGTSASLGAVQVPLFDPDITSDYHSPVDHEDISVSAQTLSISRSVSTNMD
The experiment in a line: Agonist activity at human KCNQ4 expressed in CHOK1 cells by whole cell patch clamp assay. Put shortly: (§1)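 Concentration–response by whole-cell voltage clamp in CHO-K1 cells transiently expressing the homomeric channel. EC50 and Hill coefficient come from fitting outward currents recorded across the tested concentrations.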
(In patch-clamp work, channel activity is measured electrically.)

In data set [2] the target is T2, Potassium voltage-gated channel subfamily KQT member 2 (Rattus norvegicus, UniProt O88943). The data set can be described thus: Activation of rat homomeric KCNQ2 expressed in CHOK1 cells assessed as outward current amplitude up to 30 uM by whole cell patch clamp assay. Put shortly:
(§2)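 Homomeric KCNQ2 in CHO-K1 cells, whole-cell voltage clamp, compound applied over 1–30 μM. Change in outward current amplitude was read against the pre-drug current, including at 30 μM.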

Data set [3] has as its target T3, Potassium voltage-gated channel subfamily KQT member 4 (Homo sapiens) (UniProt P56696).
T3 sequence (whole entry): T1 sequence (P56696 whole entry)
The experiment in a line: Channel opening activity at human KCNQ4 expressed in CHOK1 cells at 10 uM at -60 mV by whole cell patch clamp assay.

For data set [4], the target named is T3, Potassium voltage-gated channel subfamily KQT member 4 (Homo sapiens). The experiment in a line: Activity at human KCNQ4 expressed in CHOK1 cells assessed as ratio of amplitude of outward current in presence of test compound to amplitude of outward current in absence of test compound at 10 uM at -10 mV by whole cell patch clamp assay. Put shortly: (§3)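 CHO-K1 cells expressing the channel, whole-cell voltage clamp, compound at 10 μM. Read-out is the outward current ratio I/I0 with and without compound, taken at −10 mV. I/I0 > 1 counts as activation and < 1 as inhibition. More than four cells per compound.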

The target in data set [5] is Potassium voltage-gated channel subfamily KQT member 2 (Rattus norvegicus) (UniProt O88943). The data set can be described thus: Activity at rat KCNQ2 expressed in CHOK1 cells assessed as ratio of amplitude of outward current in presence of test compound to amplitude of outward current in absence of test compound at 10 uM at -10 mV by whole cell patch clamp assay. Put shortly: as §3

The target in data set [6] is T2, Potassium voltage-gated channel subfamily KQT member 2. The data set can be described thus: Agonist activity at rat KCNQ2 expressed in CHOK1 cells by whole cell patch clamp assay. Put shortly:
as §1

Data set [7] concerns the target Potassium voltage-gated channel subfamily KQT member 2 (Rattus norvegicus) (UniProt O88943). The data set can be described thus: Inhibition of rat homomeric KCNQ2 expressed in CHOK1 cells assessed as effect on outward current amplitude at 30 uM by whole cell patch clamp assay. Put shortly:
as §2

Data set [8] has the same target. The experiment in a line: Effect on voltage-dependent activation of rat KCNQ2 expressed in CHOK1 cells assessed as negative shift in current activation curve at 10 uM by whole cell patch clamp assay.
Data set [9] concerns the target T4, Potassium voltage-gated channel subfamily KQT member 5 (Homo sapiens, UniProt Q9NR82). The data set can be described thus: Agonist activity at human KCNQ5 expressed in CHOK1 cells by whole cell patch clamp assay. Put shortly: as §1
Data set [10] has as its target Potassium voltage-gated channel subfamily KQT member 2 (Rattus norvegicus) (UniProt O88943). The data set can be described thus: Channel opening activity at rat KCNQ2 expressed in CHOK1 cells at 10 uM at -60 mV by whole cell patch clamp assay.
Data set [11] addresses T3, Potassium voltage-gated channel subfamily KQT member 4 (Homo sapiens). The experiment in a line: Effect on voltage-dependent activation of human KCNQ4 expressed in CHOK1 cells assessed as negative shift in current activation curve at 10 uM by whole cell patch clamp assay.
The target of data set [12] is T4, Potassium voltage-gated channel subfamily KQT member 5. The data set can be described thus: Activity at human KCNQ5 expressed in CHOK1 cells assessed as ratio of amplitude of outward current in presence of test compound to amplitude of outward current in absence of test compound at 10 uM at -10 mV by whole cell patch clamp assay. Put shortly: as §3
Data set [13] has as its target T5, Potassium voltage-gated channel subfamily KQT member 3 (Rattus norvegicus, UniProt O88944).
T5 sequence (O88944 whole entry): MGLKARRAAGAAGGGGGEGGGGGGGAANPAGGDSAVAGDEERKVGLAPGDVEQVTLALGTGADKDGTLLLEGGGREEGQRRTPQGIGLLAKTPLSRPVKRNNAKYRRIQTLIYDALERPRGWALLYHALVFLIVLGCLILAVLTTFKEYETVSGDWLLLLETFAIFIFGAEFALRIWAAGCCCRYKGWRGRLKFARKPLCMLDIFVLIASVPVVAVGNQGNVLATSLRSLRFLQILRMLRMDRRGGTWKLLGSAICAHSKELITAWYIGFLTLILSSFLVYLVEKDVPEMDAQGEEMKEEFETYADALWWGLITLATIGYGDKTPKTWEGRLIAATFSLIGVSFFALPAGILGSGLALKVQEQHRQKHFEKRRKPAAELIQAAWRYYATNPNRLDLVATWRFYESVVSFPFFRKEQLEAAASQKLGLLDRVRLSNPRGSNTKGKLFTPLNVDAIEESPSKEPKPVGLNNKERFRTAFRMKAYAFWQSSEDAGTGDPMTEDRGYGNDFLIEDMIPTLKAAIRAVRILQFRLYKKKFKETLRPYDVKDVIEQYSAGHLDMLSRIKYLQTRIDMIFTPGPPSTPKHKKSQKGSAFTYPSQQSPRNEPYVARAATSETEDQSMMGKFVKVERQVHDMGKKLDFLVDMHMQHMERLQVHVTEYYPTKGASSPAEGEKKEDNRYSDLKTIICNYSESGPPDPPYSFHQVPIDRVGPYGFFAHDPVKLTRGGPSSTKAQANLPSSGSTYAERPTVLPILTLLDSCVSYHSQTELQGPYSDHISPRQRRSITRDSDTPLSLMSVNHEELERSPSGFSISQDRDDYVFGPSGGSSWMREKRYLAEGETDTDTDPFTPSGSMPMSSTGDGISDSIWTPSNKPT
The data set can be described thus: Agonist activity at rat KCNQ3 expressed in CHOK1 cells assessed as increase in amplitude of outward current at 10 uM by whole cell patch clamp assay relative to control. Put shortly: (§4)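 Individual KCNQ subtypes and KCNQ2/3 heteromers transfected into CHO cells, whole-cell recording before and after 10 μM compound. Cells held at −80 mV, stepped from −90 to +60 mV in 10 mV increments for 1500 ms, then to −120 mV for 500 ms. Currents compared at −10 and +60 mV.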

Data set [14] addresses Voltage-gated potassium channel, KQT; KCNQ2(Kv7.2)/KCNQ3(Kv7.3) (Homo sapiens, UniProt O43526+O43525). The experiment in a line: Agonist activity at KCNQ2/KCNQ3 (unknown origin) expressed in CHOK1 cells assessed as increase in amplitude of outward current at 10 uM by whole cell patch clamp assay relative to control. Put shortly:
as §4

The source made the active and inactive calls. No cut-off for these calls is given here. Where only a bound is given, the exact number is not on record here.

Potassium voltage-gated channel subfamily KQT member 2 (Rattus norvegicus), sequence (O88943 whole entry): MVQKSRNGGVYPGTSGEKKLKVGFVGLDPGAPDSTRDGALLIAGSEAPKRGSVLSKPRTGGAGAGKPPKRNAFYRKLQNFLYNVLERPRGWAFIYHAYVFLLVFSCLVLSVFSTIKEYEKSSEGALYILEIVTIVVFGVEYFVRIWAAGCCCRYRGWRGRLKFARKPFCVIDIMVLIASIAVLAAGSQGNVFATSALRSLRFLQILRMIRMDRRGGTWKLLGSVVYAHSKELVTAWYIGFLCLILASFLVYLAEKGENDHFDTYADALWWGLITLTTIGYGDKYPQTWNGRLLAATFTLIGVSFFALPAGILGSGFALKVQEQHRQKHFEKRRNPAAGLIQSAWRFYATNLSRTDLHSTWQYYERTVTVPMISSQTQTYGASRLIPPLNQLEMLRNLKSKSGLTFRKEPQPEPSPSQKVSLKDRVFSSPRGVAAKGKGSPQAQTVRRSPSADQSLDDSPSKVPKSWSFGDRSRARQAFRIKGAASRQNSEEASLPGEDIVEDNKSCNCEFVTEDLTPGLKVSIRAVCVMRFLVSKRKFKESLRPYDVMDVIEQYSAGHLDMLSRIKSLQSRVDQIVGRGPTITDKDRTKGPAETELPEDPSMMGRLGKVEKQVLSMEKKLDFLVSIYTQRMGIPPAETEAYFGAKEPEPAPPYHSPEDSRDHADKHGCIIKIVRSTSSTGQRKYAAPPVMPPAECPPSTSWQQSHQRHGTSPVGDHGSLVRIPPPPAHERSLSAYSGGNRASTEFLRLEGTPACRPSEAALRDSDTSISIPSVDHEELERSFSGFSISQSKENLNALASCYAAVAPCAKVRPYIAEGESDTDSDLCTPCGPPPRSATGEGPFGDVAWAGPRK
T2 sequence (O88943 whole entry): as above
T4 sequence (Q9NR82 whole entry): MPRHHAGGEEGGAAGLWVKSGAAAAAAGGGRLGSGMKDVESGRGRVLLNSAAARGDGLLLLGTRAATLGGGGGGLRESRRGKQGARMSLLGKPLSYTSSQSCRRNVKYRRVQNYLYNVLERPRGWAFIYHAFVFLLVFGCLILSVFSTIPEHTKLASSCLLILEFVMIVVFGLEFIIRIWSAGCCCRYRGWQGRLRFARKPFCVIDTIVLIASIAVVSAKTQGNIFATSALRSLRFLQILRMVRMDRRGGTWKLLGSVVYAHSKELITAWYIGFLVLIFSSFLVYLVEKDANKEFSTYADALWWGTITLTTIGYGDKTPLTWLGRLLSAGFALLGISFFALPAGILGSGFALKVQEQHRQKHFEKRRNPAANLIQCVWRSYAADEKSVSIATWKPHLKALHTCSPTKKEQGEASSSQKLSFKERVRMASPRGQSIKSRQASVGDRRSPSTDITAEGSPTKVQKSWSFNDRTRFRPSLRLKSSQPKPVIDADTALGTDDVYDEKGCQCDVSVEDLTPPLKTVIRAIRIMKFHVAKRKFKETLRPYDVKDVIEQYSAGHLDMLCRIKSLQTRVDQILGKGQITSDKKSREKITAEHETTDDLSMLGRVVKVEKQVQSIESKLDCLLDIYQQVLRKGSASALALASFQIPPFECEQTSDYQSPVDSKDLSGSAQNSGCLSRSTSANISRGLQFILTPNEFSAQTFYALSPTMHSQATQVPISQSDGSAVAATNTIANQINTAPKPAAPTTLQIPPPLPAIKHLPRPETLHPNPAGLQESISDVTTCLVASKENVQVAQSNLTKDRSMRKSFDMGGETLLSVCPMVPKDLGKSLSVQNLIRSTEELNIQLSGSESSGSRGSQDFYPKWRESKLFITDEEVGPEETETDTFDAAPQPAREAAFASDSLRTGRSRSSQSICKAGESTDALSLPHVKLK
Voltage-gated potassium channel, KQT; KCNQ2(Kv7.2)/KCNQ3(Kv7.3), sequence (O43526 whole entry): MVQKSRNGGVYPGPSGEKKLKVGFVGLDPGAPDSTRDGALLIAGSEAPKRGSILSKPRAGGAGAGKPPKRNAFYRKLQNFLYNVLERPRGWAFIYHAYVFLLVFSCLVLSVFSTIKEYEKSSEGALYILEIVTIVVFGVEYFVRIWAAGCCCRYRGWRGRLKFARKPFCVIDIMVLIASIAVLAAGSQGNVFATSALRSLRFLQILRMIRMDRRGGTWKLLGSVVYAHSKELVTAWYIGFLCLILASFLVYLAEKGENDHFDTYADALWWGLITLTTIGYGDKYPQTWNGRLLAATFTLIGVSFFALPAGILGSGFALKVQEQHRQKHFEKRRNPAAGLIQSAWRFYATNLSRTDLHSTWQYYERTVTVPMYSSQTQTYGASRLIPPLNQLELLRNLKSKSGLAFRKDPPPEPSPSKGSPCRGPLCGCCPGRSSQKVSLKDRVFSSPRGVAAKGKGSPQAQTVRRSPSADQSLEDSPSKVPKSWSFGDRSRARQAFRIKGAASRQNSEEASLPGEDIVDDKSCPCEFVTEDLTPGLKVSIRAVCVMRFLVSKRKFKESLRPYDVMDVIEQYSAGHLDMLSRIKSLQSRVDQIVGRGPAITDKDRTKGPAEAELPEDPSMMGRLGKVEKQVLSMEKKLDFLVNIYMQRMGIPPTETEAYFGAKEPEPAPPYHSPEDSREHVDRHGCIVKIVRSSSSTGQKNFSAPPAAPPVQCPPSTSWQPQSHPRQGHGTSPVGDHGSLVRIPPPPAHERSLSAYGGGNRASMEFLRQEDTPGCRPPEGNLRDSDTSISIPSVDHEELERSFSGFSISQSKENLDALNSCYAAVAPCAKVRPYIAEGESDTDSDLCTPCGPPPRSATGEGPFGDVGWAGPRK
Voltage-gated potassium channel, KQT; KCNQ2(Kv7.2)/KCNQ3(Kv7.3), sequence (O43525 whole entry): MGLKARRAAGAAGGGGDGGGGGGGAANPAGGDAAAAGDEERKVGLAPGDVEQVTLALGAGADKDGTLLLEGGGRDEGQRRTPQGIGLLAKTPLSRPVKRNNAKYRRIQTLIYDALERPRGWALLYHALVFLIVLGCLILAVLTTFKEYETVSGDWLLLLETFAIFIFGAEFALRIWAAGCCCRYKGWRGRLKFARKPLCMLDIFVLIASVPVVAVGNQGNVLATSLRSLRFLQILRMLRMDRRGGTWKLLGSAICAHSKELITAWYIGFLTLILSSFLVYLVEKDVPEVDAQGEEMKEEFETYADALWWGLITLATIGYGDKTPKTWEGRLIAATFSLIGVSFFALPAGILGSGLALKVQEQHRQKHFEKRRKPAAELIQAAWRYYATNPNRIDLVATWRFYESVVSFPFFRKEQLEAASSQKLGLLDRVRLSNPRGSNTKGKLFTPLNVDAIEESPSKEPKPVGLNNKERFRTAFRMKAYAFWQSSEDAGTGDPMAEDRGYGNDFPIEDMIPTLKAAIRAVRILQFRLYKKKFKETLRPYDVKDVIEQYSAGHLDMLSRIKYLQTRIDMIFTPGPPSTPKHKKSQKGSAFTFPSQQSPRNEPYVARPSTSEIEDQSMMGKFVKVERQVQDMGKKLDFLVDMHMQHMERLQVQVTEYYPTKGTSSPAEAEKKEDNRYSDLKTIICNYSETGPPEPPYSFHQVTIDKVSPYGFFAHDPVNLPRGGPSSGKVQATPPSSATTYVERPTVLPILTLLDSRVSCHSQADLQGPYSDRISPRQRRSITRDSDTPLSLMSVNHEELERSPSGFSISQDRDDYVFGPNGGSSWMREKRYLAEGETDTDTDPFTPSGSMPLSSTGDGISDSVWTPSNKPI

Turning to `C#CCN(Cc1ccc(F)cc1)c1ccc(NC(=O)OCC)c(NC(=O)OC(C)(C)C)c1`, the EC50 in data set [1] was 780 nM; in data set [6], above 30000 nM; in data set [9], 1680 nM. Besides, the Activity entry in [2] is recorded as “Not Active”. For the same molecule, the result in [3], in data set [8], in [10] and in data set [11] was inactive. For the same molecule, the results for the Ratio in data set [4], in data set [5] and in [12] were 6.37, 1.16 and 4.58, respectively. In [7], the inhibition entry was “Active”. The “fold change (FC)” value in data set [13] and in [14] was 1.5 each time.

Usually EC50 stands for the concentration that produces a half-maximal response. Low readings indicate an effect from little substance, high ones a need for much substance.
